Activity calls are given as the source filed them. No cut-off for these calls is given here.
Columns and labels:
[1] = target: Sphingosine 1-phosphate receptor 1 (Homo sapiens, UniProt P21453); assay: Agonist activity at human S1P1 in HLE cell membranes incubated for 45 mins by scintillation counting based [35S]GTP-gamma-S binding assay; design: species or system Cell membrane
Cerebellum [2] = assay: Induction of remyelination in lysophosphatidylcholine-induced demyelination in CD1 mouse organotypic cerebellar slice at 0.01 to 10 nM incubated for 7 days by immunohistochemistry based three-dimensional brain cell culture assay; type: functional, tissue-based; conditions: dose 0.01-10 nM, time 7.0 day
Summary of the method: (§1)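 Cerebellum from P1-2 CD1 mouse pups cut into 350 μm parasagittal slices. Cultured on inserts at 36–37 °C, 5% CO2, in MEM/horse serum/EBSS/glucose medium for 13 days. Demyelination with 0.5 mg/ml LPC overnight, then 24 h in medium, then 7 days of treatment. Slices immunostained for MBP and CBD and imaged by confocal at ×40. Myelination index = CBD+MBP double-stained area divided by CBD single-stained area. ANOVA with Dunnett test.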

[3] = target: T1, Sphingosine 1-phosphate receptor 3 (Homo sapiens, UniProt Q99500); assay: Antagonist activity at human S1P3 expressed in EDG3-Ga15-bla HEK293T cells incubated for 45 mins by scintillation counting based [35S]GTP-gamma-S binding assay relative to control; type: cell membranes, Cell membrane
T1 sequence (Q99500 whole entry): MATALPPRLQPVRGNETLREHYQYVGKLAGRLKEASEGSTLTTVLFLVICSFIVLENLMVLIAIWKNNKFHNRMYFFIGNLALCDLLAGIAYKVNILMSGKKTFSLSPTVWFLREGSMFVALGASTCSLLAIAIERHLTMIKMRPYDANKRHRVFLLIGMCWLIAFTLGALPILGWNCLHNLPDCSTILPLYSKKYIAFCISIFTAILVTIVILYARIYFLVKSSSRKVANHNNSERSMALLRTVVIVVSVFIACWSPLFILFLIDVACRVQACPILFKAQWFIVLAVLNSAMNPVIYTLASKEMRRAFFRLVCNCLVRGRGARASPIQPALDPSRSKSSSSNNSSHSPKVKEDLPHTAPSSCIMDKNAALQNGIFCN

[4] = target: T1, Sphingosine 1-phosphate receptor 3; assay: Agonist activity at human S1P3 expressed in EDG3-Ga15-bla HEK293T cells incubated for 45 mins by scintillation counting based [35S]GTP-gamma-S binding assay relative to control; type: cell membranes, Cell membrane
Summary of the method: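 Membranes from EDG3-Ga15-bla HEK293T cells, 3 μg protein/well, mixed with compound in 3-fold dilution series. Room temperature, 45 min. Filter capture, water washes, scintillation counting. EC50 taken at 50% of each compound's own Ymax.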

Cerebellum [5] = assay: Induction of remyelination in lysophosphatidylcholine-induced demyelination in CD1 mouse organotypic cerebellar slice assessed as myelination index level at 0.01 to 10 nM incubated for 7 days by immunohistochemistry based three-dimensional brain cell culture assay (reference value: 50%); type: functional; conditions: dose 0.01-10 nM, time 7 day; summary of the method: as §1
Cerebellum [6] = assay: Induction of remyelination in lysophosphatidylcholine-induced demyelination in CD1 mouse organotypic cerebellar slice assessed as promotion of Purkinje cell axonal remyelination at 0.01 to 10 nM incubated for 7 days by immunohistochemistry based three-dimensional brain cell culture assay; type: functional, tissue-based; conditions: dose 0.01-10 nM, time 7.0 day; summary of the method: as §1
[7] = Drug metabolism in orally dosed Balb/c mouse assessed as phosphate metabolite to parent AUC (0-24 hrs) ratio at after 24 hrs; type: ADME, organism-based; conditions: in vivo, po
Mus musculus [8] = assay: Induction of lymphopenia in Balb/c mouse assessed as reduction of circulating lymphocytes at 30 mg/kg, po measured after 24 hrs relative to control; type: functional
Summary of the method: (§2)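 Single oral dose to Balb/c mice in PEG300 vehicle, as solution or suspension; vehicle-only group as control. Retro-orbital bleeds at 4 h and 24 h. Lymphocyte counts read on a hematology analyzer. Expressed as % reduction of circulating lymphocytes versus the vehicle group at each time. Group means, n = 3–4 per group.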

Mus musculus [9] = assay: Induction of lymphopenia in Balb/c mouse assessed as reduction of circulating lymphocytes at 0.5 mg/kg, po measured after 4 hrs relative to control; type: functional; summary of the method: as §2
Mus musculus [10] = assay: Induction of lymphopenia in Balb/c mouse assessed as reduction of circulating lymphocytes at 30 mg/kg, po measured after 4 hrs relative to control; type: functional; summary of the method: as §2
Mus musculus [11] = assay: Induction of lymphopenia in orally dosed Balb/c mouse assessed as reduction of circulating lymphocytes measured after 24 hrs relative to control; type: functional, organism-based; summary of the method: as §2
Mus musculus [12] = assay: Suppression of experimental autoimmune-encephalomyelositis in MOG peptide induced C57BL/6 mouse EAE chronic model assessed as improvement in clinical scores at 0.5 mg/kg, po dosed every other day relative to control; type: functional
Summary of the method: (§3)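 C57BL/6 female mice, 6–8 weeks, n=10 per group, immunized subcutaneously with MOG35-55 emulsified 1:1 in incomplete Freund's adjuvant plus M. tuberculosis H37RA. Oral dosing from day 1, every other day or daily as stated. Clinical scores graded up to 5 (death) and averaged per group. At termination, lumbar spinal cord taken for formalin fixation and paraffin sections stained with H&E and Luxol Fast Blue. Groups compared by one-way ANOVA with Tukey post test.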

Cytochrome P450 2C19 = Cytochrome P450 2C19 (Homo sapiens, UniProt P33261); assay: Inhibition of CYP2C19 (unknown origin); type: ADME
Sequence of Cytochrome P450 2C19 (P33261 whole entry): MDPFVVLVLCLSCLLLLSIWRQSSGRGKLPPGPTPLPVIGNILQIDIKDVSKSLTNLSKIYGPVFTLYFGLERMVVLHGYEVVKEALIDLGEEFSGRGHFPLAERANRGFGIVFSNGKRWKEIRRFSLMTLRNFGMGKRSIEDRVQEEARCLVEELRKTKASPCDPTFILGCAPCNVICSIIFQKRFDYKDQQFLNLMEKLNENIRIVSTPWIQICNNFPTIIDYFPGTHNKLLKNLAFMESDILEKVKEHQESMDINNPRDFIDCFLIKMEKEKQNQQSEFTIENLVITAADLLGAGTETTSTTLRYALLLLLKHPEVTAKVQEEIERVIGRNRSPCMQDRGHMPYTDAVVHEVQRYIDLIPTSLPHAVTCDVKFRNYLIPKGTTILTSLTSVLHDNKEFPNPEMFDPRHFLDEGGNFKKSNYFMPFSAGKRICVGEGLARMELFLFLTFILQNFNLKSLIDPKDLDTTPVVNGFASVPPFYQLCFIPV

[13] = Half life in mouse; type: ADME, organism-based; conditions: in vivo
Cytochrome P450 2D6 = Cytochrome P450 2D6 (Homo sapiens, UniProt P10635); assay: Inhibition of CYP2D6 (unknown origin); type: ADME
Sequence of Cytochrome P450 2D6 (P10635 whole entry): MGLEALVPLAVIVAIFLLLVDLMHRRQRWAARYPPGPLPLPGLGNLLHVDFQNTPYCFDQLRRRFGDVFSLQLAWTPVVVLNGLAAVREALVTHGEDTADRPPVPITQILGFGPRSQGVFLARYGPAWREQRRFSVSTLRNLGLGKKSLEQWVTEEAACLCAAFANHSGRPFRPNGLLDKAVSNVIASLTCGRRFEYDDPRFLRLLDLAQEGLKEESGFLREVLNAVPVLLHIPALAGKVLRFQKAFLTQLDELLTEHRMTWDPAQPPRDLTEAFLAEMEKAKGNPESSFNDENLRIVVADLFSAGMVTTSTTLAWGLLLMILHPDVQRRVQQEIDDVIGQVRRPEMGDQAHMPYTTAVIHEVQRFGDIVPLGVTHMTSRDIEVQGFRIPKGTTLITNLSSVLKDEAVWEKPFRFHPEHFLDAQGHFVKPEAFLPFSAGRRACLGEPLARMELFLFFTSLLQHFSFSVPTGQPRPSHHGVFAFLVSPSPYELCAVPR

Mus musculus [14] = assay: Induction of lymphopenia in Balb/c mouse assessed as reduction of circulating lymphocytes at 0.5 mg/kg, po measured after 24 hrs relative to control; type: functional; summary of the method: as §2
[15] = Inhibition of sodium channel (unknown origin) assessed as reduction in Na+ flux; design: species or system Homo sapiens
Cytochrome P450 2C8 = target: T2, Cytochrome P450 2C8 (Homo sapiens, UniProt P10632); assay: Inhibition of CYP2C8 (unknown origin); type: ADME
T2 sequence (P10632 whole entry): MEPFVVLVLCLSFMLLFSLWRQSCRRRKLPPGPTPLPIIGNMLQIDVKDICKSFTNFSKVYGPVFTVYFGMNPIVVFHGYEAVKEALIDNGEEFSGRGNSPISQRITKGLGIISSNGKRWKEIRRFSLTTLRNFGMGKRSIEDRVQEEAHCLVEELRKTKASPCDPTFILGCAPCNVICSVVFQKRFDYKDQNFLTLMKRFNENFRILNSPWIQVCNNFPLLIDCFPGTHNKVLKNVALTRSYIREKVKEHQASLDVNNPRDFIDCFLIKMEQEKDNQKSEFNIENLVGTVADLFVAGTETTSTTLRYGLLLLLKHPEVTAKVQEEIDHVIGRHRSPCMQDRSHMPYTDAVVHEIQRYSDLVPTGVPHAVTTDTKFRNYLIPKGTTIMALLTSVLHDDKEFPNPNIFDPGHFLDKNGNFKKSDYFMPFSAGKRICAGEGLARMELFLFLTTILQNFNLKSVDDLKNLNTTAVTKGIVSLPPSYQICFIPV

hERG (KCNH2) = hERG (KCNH2) (Homo sapiens, UniProt Q12809); assay: Inhibition of human ERG expressed in HEK293 cells assessed as inhibition of peak tail current at 0.3 uM by patch clamp analysis; type: cell-based; conditions: HEK293 cells expressing human ERG
Sequence of hERG (KCNH2) (Q12809 whole entry): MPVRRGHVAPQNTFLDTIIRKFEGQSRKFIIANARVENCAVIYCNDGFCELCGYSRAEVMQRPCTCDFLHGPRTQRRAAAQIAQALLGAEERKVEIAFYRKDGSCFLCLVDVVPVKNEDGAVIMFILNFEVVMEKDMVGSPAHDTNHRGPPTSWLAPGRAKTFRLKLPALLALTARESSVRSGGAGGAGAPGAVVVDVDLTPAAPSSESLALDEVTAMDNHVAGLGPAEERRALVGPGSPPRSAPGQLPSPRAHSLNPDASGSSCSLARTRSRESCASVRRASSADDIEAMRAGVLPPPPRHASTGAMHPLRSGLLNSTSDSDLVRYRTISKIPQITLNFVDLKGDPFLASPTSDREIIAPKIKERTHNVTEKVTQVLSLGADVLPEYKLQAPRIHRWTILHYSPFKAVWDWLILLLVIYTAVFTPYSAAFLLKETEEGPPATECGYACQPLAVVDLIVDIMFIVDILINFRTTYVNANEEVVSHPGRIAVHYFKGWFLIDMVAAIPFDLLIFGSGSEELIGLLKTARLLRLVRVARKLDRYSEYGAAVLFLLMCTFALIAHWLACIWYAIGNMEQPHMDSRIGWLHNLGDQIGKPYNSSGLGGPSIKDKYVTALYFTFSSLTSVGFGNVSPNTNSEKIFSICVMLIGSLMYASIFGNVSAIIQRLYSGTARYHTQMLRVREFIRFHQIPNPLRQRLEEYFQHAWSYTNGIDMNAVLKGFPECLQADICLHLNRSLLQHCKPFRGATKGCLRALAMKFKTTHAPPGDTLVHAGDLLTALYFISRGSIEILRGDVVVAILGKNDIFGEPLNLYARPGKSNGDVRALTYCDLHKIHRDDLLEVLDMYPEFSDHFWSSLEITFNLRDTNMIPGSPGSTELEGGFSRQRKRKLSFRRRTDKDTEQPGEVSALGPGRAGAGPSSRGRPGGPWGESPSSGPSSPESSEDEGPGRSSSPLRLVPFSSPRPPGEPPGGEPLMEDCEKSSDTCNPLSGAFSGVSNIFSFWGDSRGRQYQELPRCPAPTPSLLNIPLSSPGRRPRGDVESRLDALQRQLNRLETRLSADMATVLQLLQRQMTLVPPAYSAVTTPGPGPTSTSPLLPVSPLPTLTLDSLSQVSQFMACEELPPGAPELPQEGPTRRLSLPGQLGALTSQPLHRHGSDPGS
Summary of the method: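 Whole-cell patch clamp on HEK293 cells stably expressing the cloned hERG α subunit, in aqueous buffer pH 7.4 at room temperature. Test pulses at 0.05 Hz stepped from holding to +20 mV for 2 s. Tail currents evoked by a subsequent voltage step. Inhibition measured on peak tail current.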

[16] = Half life in mouse liver microsomes; type: ADME, Microsome
[17] = Half life in rat liver microsomes; type: ADME, Microsome
[18] = Unbound fraction in mouse plasma; type: ADME, cell-free
Mus musculus [19] = assay: Induction of lymphopenia in Balb/c mouse assessed as reduction of circulating lymphocytes at 1 mg/kg, po measured after 4 hrs relative to control; type: functional; summary of the method: as §2
[20] = Unbound fraction in dog plasma; type: ADME, cell-free, Canis lupus familiaris
[21] = Unbound fraction in rat plasma; type: ADME, cell-free
Cytochrome P450 3A4 = Cytochrome P450 3A4 (Homo sapiens, UniProt P08684); assay: Inhibition of CYP3A4 (unknown origin); type: ADME
Sequence of Cytochrome P450 3A4 (P08684 whole entry): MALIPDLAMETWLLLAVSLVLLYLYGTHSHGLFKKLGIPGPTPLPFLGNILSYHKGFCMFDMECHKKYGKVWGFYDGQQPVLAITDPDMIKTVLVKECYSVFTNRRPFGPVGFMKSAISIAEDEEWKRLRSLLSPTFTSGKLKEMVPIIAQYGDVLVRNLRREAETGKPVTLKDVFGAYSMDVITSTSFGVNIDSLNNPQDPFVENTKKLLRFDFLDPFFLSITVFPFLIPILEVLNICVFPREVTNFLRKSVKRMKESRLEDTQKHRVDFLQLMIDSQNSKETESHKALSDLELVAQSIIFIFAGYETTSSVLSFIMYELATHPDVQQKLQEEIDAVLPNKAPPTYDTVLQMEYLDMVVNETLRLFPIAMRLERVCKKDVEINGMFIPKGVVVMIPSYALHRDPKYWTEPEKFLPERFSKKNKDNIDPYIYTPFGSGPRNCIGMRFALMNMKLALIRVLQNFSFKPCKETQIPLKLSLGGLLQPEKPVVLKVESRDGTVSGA

Mus musculus [22] = assay: Induction of lymphopenia in Balb/c mouse assessed as reduction of circulating lymphocytes at 10 mg/kg, po measured after 24 hrs relative to control; type: functional; summary of the method: as §2
[23] = Half life in human liver microsomes; type: ADME, Microsome
Mus musculus [24] = assay: Suppression of experimental autoimmune-encephalomyelositis in MOG peptide induced C57BL/6 mouse EAE chronic model assessed as improvement in clinical scores at 0.5 to 4 mg/kg, po dosed every other day; type: functional, organism-based; conditions: dose 0.5-4 mg/kg; summary of the method: as §3
Mus musculus [25] = assay: Suppression of experimental autoimmune-encephalomyelositis in MOG peptide induced C57BL/6 mouse EAE chronic model assessed as improvement in clinical scores at 4 mg/kg, po dosed every other day relative to control; type: functional; summary of the method: as §3
Mus musculus [26] = assay: Suppression of experimental autoimmune-encephalomyelositis in MOG peptide induced C57BL/6 mouse EAE chronic model assessed as reduction in central nervous system damage at 0.5 to 4 mg/kg, po dosed every other day by hematoxylin and eosin staining based histological analysis relative to control; type: functional, organism-based; conditions: dose 0.5-4 mg/kg; summary of the method: as §3
[27] = Half life in monkey liver microsomes; type: ADME, Macaca mulatta, Microsome; conditions: rhesus monkey
Mus musculus [28] = assay: Induction of lymphopenia in Balb/c mouse assessed as reduction of circulating lymphocytes at 10 mg/kg, po measured after 4 hrs relative to control; type: functional; summary of the method: as §2
Cytochrome P450 2C9 = Cytochrome P450 2C9 (Homo sapiens, UniProt P11712); assay: Inhibition of CYP2C9 (unknown origin); type: ADME
Sequence of Cytochrome P450 2C9 (P11712 whole entry): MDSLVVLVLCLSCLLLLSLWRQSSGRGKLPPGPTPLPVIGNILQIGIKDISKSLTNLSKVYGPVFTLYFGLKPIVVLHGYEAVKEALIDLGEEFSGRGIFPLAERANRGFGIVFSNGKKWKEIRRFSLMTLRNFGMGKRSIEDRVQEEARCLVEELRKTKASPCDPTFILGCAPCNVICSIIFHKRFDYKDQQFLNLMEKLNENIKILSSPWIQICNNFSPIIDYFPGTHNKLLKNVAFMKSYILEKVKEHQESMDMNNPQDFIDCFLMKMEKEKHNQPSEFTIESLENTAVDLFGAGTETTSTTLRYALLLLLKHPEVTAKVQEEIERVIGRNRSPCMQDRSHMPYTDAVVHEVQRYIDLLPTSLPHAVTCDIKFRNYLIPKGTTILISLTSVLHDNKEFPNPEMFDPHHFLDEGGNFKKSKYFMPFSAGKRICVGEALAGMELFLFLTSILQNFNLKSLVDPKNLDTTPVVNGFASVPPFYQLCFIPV

[29] = Unbound fraction in cynomolgus monkey plasma; type: ADME, cell-free, Macaca fascicularis
[30] = Unbound fraction in human plasma; type: ADME, cell-free

Sequence of Sphingosine 1-phosphate receptor 1 (P21453 whole entry): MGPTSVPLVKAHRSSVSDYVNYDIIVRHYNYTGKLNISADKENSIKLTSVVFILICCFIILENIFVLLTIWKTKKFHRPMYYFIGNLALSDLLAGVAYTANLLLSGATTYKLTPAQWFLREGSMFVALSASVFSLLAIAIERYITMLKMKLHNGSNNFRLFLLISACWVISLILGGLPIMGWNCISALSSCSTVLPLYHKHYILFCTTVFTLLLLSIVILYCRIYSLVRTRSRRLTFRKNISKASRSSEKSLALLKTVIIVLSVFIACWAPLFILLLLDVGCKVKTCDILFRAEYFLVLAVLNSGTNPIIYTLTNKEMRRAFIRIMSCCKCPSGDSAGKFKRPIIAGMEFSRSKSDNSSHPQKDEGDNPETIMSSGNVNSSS

Q: Which EC50 [1] does the source give for `CCCCCC[C@@H]1CCc2cc([C@H]3CC[C@](N)(COP(=O)(O)O)C3)ccc2C1` here?
A: 6.4 nM

Q: And the Activity (Cerebellum [2])?
A: Active

Q: And the IC50 [3]?
A: > 1000 nM

Q: And the EC50 [4]?
A: > 1000 nM

Q: And the Activity (Cerebellum [5])?
A: 100%

Q: And the Activity (Cerebellum [6])?
A: Active

Q: Which Ratio [7] does the source give for `CCCCCC[C@H]1CCc2cc([C@H]3CC[C@](N)(CO)C3)ccc2C1` here?
A: 0.57

Q: What about the inhibition in vivo at 30 mg/kg (Mus musculus [8]) of the same molecule?
A: 84%

Q: And the inhibition in vivo at 0.5 mg/kg (Mus musculus [9])?
A: 21%

Q: And the inhibition in vivo at 30 mg/kg (Mus musculus [10])?
A: 66%

Q: With `CCCCCC[C@H]1CCc2cc([C@H]3CC[C@](N)(COP(=O)(O)O)C3)ccc2C1` as the molecule, how does the EC50 [1] read?
A: 60 nM

Q: And the IC50 [3]?
A: > 1000 nM

Q: What about the EC50 [4] of the same molecule?
A: > 1000 nM

Q: And the EC50 (Mus musculus [11])?
A: 35 nM

Q: With `CCCCCC[C@@H]1CCc2cc([C@H]3CC[C@](N)(CO)C3)ccc2C1` [BMS-986104] as the molecule, how does the Activity (Mus musculus [12]) read?
A: 33%

Q: What about the IC50 (Cytochrome P450 2C19) of the same molecule?
A: > 20 µM

Q: And the half-life [13]?
A: 4.08 days

Q: And the IC50 (Cytochrome P450 2D6)?
A: > 20 µM

Q: And the inhibition in vivo at 0.5 mg/kg (Mus musculus [14])?
A: 68%

Q: What about the IC50 [15] of the same molecule?
A: > 80 µM

Q: What about the IC50 (Cytochrome P450 2C8) of the same molecule?
A: 5 µM

Q: And the Ratio [7]?
A: 0.51

Q: And the inhibition at 0.3 µM (hERG (KCNH2))?
A: 36%

Q: What about the half-life [16] of the same molecule?
A: 120 min

Q: What about the half-life [17] of the same molecule?
A: 120 min

Q: What about the Fu [18] of the same molecule?
A: < 1%

Q: And the inhibition in vivo at 1 mg/kg (Mus musculus [19])?
A: 52%

Q: And the Fu [20]?
A: < 1%

Q: And the inhibition in vivo at 30 mg/kg (Mus musculus [8])?
A: 90%

Q: What about the Fu [21] of the same molecule?
A: < 1%

Q: What about the IC50 (Cytochrome P450 3A4) of the same molecule?
A: 19 µM

Q: And the inhibition in vivo at 10 mg/kg (Mus musculus [22])?
A: 90%

Q: What about the inhibition in vivo at 0.5 mg/kg (Mus musculus [9]) of the same molecule?
A: 52%

Q: And the half-life [23]?
A: 107 min

Q: What about the Activity (Mus musculus [24]) of the same molecule?
A: Dose-dependent effect

Q: And the inhibition in vivo at 30 mg/kg (Mus musculus [10])?
A: 88%

Q: And the Activity (Mus musculus [25])?
A: 55%

Q: And the Activity (Mus musculus [26])?
A: Active

Q: What about the Activity (Mus musculus [11]) of the same molecule?
A: Dose-dependent effect

Q: What about the half-life [27] of the same molecule?
A: 120 min

Q: And the inhibition in vivo at 10 mg/kg (Mus musculus [28])?
A: 80%

Q: And the IC50 (Cytochrome P450 2C9)?
A: > 20 µM

Q: What about the Fu [29] of the same molecule?
A: < 1%

Q: What about the Fu [30] of the same molecule?
A: < 1%

From ChEMBL document CHEMBL4715806, “Asymmetric Hydroboration Approach to the Scalable Synthesis of ((1R,3S)-1-Amino-3-((R)-6-hexyl-5,6,7,8-tetrahydronaphthalen-2-yl)cyclopentyl)methanol (BMS-986104) as a Potent S1P Receptor Modulator” (J Med Chem, 2016)
